Active and inactive are the calls of the source. The rule behind the calls is not given here.
Legend:
[1] = system: Mycobacterium tuberculosis; assay: Induction of nitrous acid production in NRP2 phase Mycobacterium bovis BCG assessed as ratio of Vmax to Km under hypoxic non replicating condition; type: functional, variant bovis BCG
Method in brief: (§1)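 NO release measured inside BCG cells preloaded with the NO-specific fluorescent probe DAF-FM diacetate and then treated with compound. Fluorescence (RFU) followed over time. Rate expressed as apparent Vmax/Km, i.e. RFU per hour divided by an intracellularly measured Km (RFU hr–1 μM–1).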

[2] = system: Mycobacterium tuberculosis; assay: Induction of nitrous acid production in NRP2 phase Mycobacterium bovis BCG at 1.85 uM to 100 uM after 2 days under hypoxic non replicating condition in presence of DAF-FM diacetate; type: functional, organism-based; settings: variant bovis BCG
[3] = system: Mycobacterium tuberculosis; assay: Induction of nitrous acid production in NRP2 phase Mycobacterium bovis BCG at 20 uM by fluorescence quenching measurement in presence of C-PTIO; type: functional, organism-based; settings: variant bovis BCG
Method in brief: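 BCG cells preloaded with DAF-FM diacetate were treated with 20 μM nitroimidazole in the presence of increasing concentrations of the NO scavenger C-PTIO. NO read as fluorescence. Three independent replicates, error as SD.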

[4] = system: Mycobacterium tuberculosis; assay: Induction of nitrous acid production in NRP2 phase Mycobacterium bovis BCG under aerobic condition in presence of DAF-FM diacetate; type: functional, organism-based; settings: variant bovis BCG; method in brief: as §1

Row | Compound | Ratio [1] | also measured
1 | O=[N+]([O-])c1cn2c(n1)OC[C@@H](NCCc1ccc(OC(F)(F)F)cc1)C2 | 28.7 | 
2 | O=[N+]([O-])c1cn2c(n1)OC[C@@H](NCc1ccc(OCc3ccc(OC(F)(F)F)cc3)cc1)C2 | 76.9 | 
3 | O=[N+]([O-])c1cn2c(n1)OC[C@@H](OCc1ccc(OC(F)(F)F)cc1)C2 [PRETOMANID] | 12.5 | Activity [2]: Active; Activity [3]: inactive; Activity [4]: Active
4 | O=[N+]([O-])c1cn2c(n1)OC[C@@H](NCCCc1ccc(OC(F)(F)F)cc1)C2 | 60.1 | 
5 | O=[N+]([O-])c1cn2c(n1)NC[C@@H](OCc1ccc(OC(F)(F)F)cc1)C2 | 4.8 | 
6 | O=[N+]([O-])c1cn2c(n1)OC[C@@H](NCCCCc1ccc(OC(F)(F)F)cc1)C2 | 71.6 | 
7 | O=[N+]([O-])c1cn2c(n1)OC[C@@H](NCc1ccc(OC(F)(F)F)cc1)C2 | 10.1 | 
8 | CCCCc1ccc(CN[C@@H]2COc3nc([N+](=O)[O-])cn3C2)cc1 | 4.7 | 

From ChEMBL document CHEMBL1154512, “PA-824 kills nonreplicating Mycobacterium tuberculosis by intracellular NO release” (2008)
